Only some compounds are listed: those with a hit (about 1.8% of all), similar ones and a draw of the others.
HTRA1 inh: HTRA1 serine protease inhibitors, primary screen, biochemical, fluorescence polarization, HTS; Q92743; recombinant HTRA1, FP-rhodamine activity-based probe; inhibition, % at 5.96 µM; 340,000 compounds, 0.5% hits; in the data active = inhibition above about 36%;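 note: 0% = enzyme with DMSO and 100% = wells lacking enzyme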
SIAE primary: human SIAE inhibitors, primary screen, biochemical, fluorescence polarization, FP-Rh probe, 1536-well HTS | Sialate O-acetylesterase (Homo sapiens), Q9HAT2 | SIAE FP-Rh probe binding | inhibition, % at 9.66 µM | 370,000 compounds, 0.69% hits | AID 1053197, 2014;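 active = inhibition above a cutoff: mean of compounds within the control limits plus 3 SD of those, cut at about 17% in these data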;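 note: 0% = plate median of compound wells and 100% = probe without SIAE protein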
Target sequence (Q9HAT2 whole entry, looked up): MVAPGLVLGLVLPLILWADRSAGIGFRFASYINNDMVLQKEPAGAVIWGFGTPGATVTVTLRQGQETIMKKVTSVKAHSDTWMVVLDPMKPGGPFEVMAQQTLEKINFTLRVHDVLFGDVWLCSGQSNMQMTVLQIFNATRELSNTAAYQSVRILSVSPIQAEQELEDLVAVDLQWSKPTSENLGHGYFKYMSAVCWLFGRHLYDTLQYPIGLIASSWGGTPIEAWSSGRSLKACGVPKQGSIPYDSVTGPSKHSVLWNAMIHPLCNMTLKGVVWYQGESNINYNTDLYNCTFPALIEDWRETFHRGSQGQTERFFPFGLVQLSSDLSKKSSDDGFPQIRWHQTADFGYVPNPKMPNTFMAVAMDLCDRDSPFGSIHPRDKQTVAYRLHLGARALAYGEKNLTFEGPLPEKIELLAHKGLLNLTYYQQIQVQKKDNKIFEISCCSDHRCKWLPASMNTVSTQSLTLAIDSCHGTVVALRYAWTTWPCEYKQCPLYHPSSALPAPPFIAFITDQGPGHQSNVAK
DDE Tn6 FP inh: inhibitors of Tn6 peptide binding to fibrin DD(E), primary screen, biochemical, fluorescence polarization, human fibrin, Tn6 probe; inhibition, % at 8.3 µM; Fibrin DD(E) TRITC-Tn6 fluorescence polarization displacement; Fibrinogen beta chain (Homo sapiens), P02675; 370,000 compounds, 0.21% hits;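 active = inhibition above a per-campaign cutoff: mean of compounds within control limits plus 3 SD, cut at about 15% in these data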;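 note: 0% = median of all compound wells on the plate and 100% = blocking peptide control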
TCR CD3 inh: inhibitors of human TCR-CD3 interaction, primary screen, biochemical, fluorescence, TAMRA-labeled TCR probe. T-cell receptor (TCR). inhibition, % at 9.4 µM. 360,000 compounds, 0.37% hits. AID 651800, 2012; in the data active = inhibition above about 19%;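 note: recombinant mutant TCR 2C K166C tagged with TAMRA read by polarization; 0% = receptor in buffer alone and 100% = receptor with positive control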
ABHD4 inh: ABHD4 inhibitors, primary screen, biochemical, fluorescence polarization, mouse | AID 720543, 2013 | inhibition, % at 8.92 µM | (Lyso)-N-acylphosphatidylethanolamine lipase (Mus musculus), Q8VD66 | 370,000 compounds, 0.54% hits | purified mABHD4, FP-Rh probe fluorescence polarization;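 active = inhibition exceeding the mean over every tested compound plus 3 SD, cut at about 30% in these data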;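 note: 0% = plate median of compound wells and 100% = S159A mutant with DMSO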
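Assay system: wild-type mouse ABHD4 protein; compound: single nominal dose of 8.92 µM, 0.89% DMSO final; schedule: 45 min + 60 min at 25 °C; measured by: FP readout, ex 525 nm / em 598 nm; evaluation: % inhibition of FP-Rh probe binding versus controls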
DDE Tn7 FP inh: inhibitors of Tn7 peptide binding to fibrin DD(E), primary screen, biochemical, fluorescence polarization, human fibrin, Tn7 probe; Fibrinogen beta chain (Homo sapiens), P02675; FP displacement of FITC-Tn7 peptide from fibrin DD(E); 0% = median of compound wells per plate; inhibition, % at 8.3 µM; 370,000 compounds, 0.13% hits; AID 720508, 2013;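 active = inhibition above the mean of compounds falling within the control limits plus 3 SD of them, cut at about 14% in these data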;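 note: 0% = plate median of compound wells and 100% = 10 µM Aha-Tn7 peptide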
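assay system = human clot-derived fibrin DD(E) complex | quantity = Fibrin-DD(E) at 2 µM final | timing = 10 min preincubation, 3 h with tracer, room temperature | signal = fluorescence polarization | measure = percent inhibition | benchmarks = high control wells with 10 µM unlabelled Aha-Tn7 peptide (full inhibition) | replicates = singlicate testing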
Tn7 DDE conf: inhibitors of Tn7 peptide binding to fibrin DD(E), confirmation, biochemical, fluorescence polarization, human fibrin, Tn7 probe; shares compounds with DDE Tn7 FP inh; FP displacement of TRITC-Tn7 peptide from DD(E); 0% set at plate's compound-well median; inhibition, % at 8.3 µM; 460 compounds, 5% hits; AID 720628, 2013;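 active = inhibition above the campaign cutoff, the mean of compounds within control limits plus 3 SD, cut at about 14% in these data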;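 note: 100% = median FP of high control wells holding Aha-Tn7 inhibitor peptide; displacers lower polarization since freed probe rises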
DDE Tn7 FP ctr: DD(E)-Tn7 binding inhibition, counter-screen; shares compounds with DDE Tn7 FP inh; fibrin DD(E), TRITC-Tn7 probe displacement, fluorescence polarization; inhibition, % at 8.3 µM; 460 compounds, 3% hits;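 active = inhibition above the cutoff, the mean of compounds lying between the control bounds plus 3 SD of those compounds, cut at about 17% in these data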;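 note: 0% = median of compound sample wells and 100% = excess unlabeled Aha-Tn7 peptide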
Numbers without * were called inactive.

FC(F)(F)c1cc(NCc2cccs2)n2ncnc2n1 was read as HTRA1 inh 3.9, SIAE primary 10.0, DDE Tn6 FP inh 5.3, TCR CD3 inh -6.9, ABHD4 inh 2.2, DDE Tn7 FP inh 14.5*, Tn7 DDE conf -5.8 and DDE Tn7 FP ctr -9.0.
Screening N#Cc1ccc(Cl)cc1NC(=O)COC(=O)c1cccc(S(=O)(=O)N2CCOCC2)c1 returned HTRA1 inh -0.9, SIAE primary -15.3, DDE Tn6 FP inh 4.3, TCR CD3 inh 8.9, ABHD4 inh 0.0, DDE Tn7 FP inh 13.8*, Tn7 DDE conf 5.8 and DDE Tn7 FP ctr -4.5.
Cc1ccc([C@@H]2CC=C(C(=O)O)[C@H](c3ccc(Cl)cc3)N2S(=O)(=O)c2ccccc2C)cc1 was read as HTRA1 inh -39.1, SIAE primary -10.7, DDE Tn6 FP inh 3.1, TCR CD3 inh 3.1, ABHD4 inh 6.0 and DDE Tn7 FP inh -1.9.
NC(=O)N/N=C/c1ccc(N2CCOCC2)s1 was read as HTRA1 inh 4.6, SIAE primary -4.1, DDE Tn6 FP inh -3.7, TCR CD3 inh -1.8, ABHD4 inh 2.1 and DDE Tn7 FP inh -13.5.
O=C(c1ccccc1)c1ccc2c(c1)OCCOCCOCCOCCO2 was read as HTRA1 inh -5.5, SIAE primary 1.4, DDE Tn6 FP inh 10.1, TCR CD3 inh 3.3, ABHD4 inh -1.8, DDE Tn7 FP inh 14.2*, Tn7 DDE conf -2.3 and DDE Tn7 FP ctr -5.5.
For COc1cccc(CO[C@H]2C=C[C@@H](c3ccccc3)O[C@@H]2COC(C)=O)c1 the results were SIAE primary -0.1, DDE Tn6 FP inh 5.3, ABHD4 inh 0.0 and DDE Tn7 FP inh 0.7.
For COc1ccc(OC)c(S(=O)(=O)Nc2ccc(CC(=O)O)cc2)c1 the results were HTRA1 inh -3.0, SIAE primary 6.0, DDE Tn6 FP inh -1.0, TCR CD3 inh 6.7, ABHD4 inh -2.2, DDE Tn7 FP inh 17.2*, Tn7 DDE conf 2.7 and DDE Tn7 FP ctr 4.2.
Screening Cc1ccc(C)c(NC(=O)C(OC(=O)c2ccc(NC(=O)CC#N)cc2)c2ccccc2)c1 (stereo not drawn) returned HTRA1 inh -73.5, SIAE primary -76.9, DDE Tn6 FP inh 2.0, TCR CD3 inh 14.2, ABHD4 inh -40.7 and DDE Tn7 FP inh 7.3.
Screening COc1ccc(CN2CCC[C@]3(N[C@H](c4ccccc4)[C@@H]4C(=O)N(Cc5ccccc5)C(=O)[C@@H]43)C2=O)cc1 returned HTRA1 inh -30.0, SIAE primary 8.4, DDE Tn6 FP inh 0.9, TCR CD3 inh -1.8, ABHD4 inh 1.7 and DDE Tn7 FP inh 0.2.
For COc1cc(OC)c(CNC2CCCCCC2)cc1Br the results were HTRA1 inh 1.1, SIAE primary -4.9, DDE Tn6 FP inh -3.5, TCR CD3 inh 6.0, ABHD4 inh 3.1, DDE Tn7 FP inh 14.8*, Tn7 DDE conf 2.0 and DDE Tn7 FP ctr 1.4.
Screening CC(=O)Oc1ccc2c(c1)C(=O)c1ccccc1CO2 returned HTRA1 inh 4.3, SIAE primary 2.5, DDE Tn6 FP inh 3.8, TCR CD3 inh 2.2, ABHD4 inh 10.4, DDE Tn7 FP inh 14.3*, Tn7 DDE conf -6.1 and DDE Tn7 FP ctr -4.1.
CCOC(=O)c1ccc(NC(=O)C(C)N2C(=O)c3ccccc3C2=O)cc1 (stereo not drawn) was read as HTRA1 inh 1.0, SIAE primary 8.8, DDE Tn6 FP inh 0.4, TCR CD3 inh 6.0, ABHD4 inh -13.8 and DDE Tn7 FP inh 7.4.

Screening data: PubChem, The Scripps Research Institute Molecular Screening Center
